One test is filed under the species Homo sapiens. Nature of the test: Selectivity ratio of IC50 for human recombinant AKR1B1 to IC50 for human AKR1B10. An outline of the steps: (§1)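 Forward reductase assay at 25 C with purified recombinant enzyme from E. coli BL21(DE3) pLysS. Buffer was 0.1 M potassium phosphate pH 7.4 with 0.1 mM NADPH and 0.2 mM pyridine-3-aldehyde. Rate read as NADPH absorbance change at 340 nm. IC50 reported as mean of at least three determinations. Selectivity is the AKR1B1 IC50 divided by the AKR1B10 IC50.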

The target of test [1] is T1, Aldo-keto reductase family 1 member B10 (Homo sapiens, UniProt O60218). Briefly: Inhibition of reductase activity of N-terminal 6His-tagged human AKR1B10 expressed in Escherichia coli BL21(DE3) assessed as pyridine-3-aldehyde reduction. An outline of the steps:
as §1
Target sequence in this assay (O60218 whole entry): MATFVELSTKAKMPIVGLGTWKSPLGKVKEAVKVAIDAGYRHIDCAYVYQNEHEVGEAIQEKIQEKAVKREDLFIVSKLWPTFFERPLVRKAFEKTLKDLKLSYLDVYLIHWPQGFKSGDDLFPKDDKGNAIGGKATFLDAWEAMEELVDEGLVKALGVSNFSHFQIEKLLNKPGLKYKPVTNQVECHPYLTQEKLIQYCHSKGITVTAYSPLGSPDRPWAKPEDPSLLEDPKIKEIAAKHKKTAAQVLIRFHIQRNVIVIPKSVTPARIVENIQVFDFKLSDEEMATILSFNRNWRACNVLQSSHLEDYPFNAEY

In test [2] the target is Aldo-keto reductase family 1 member B1 (Homo sapiens, UniProt P15121). Briefly: Inhibition of reductase activity of N-terminal 6His-tagged human recombinant AKR1B1 expressed in Escherichia coli BL21(DE3) assessed as assessed as pyridine-3-aldehyde reduction. An outline of the steps: as §1
The target in test [3] is T1, Aldo-keto reductase family 1 member B10. Briefly: Inhibition of N-terminal 6His-tagged human AKR1B10 overexpressed in human HeLa cells assessed as inhibition of […] at 1 uM pretreated for 2 hrs before [1-14C]farnesol challenge measured after 6 hrs. It is filed as cell-based. A digest of the protocol:
(§2)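 HeLa cells were transfected with a pGW1 plasmid carrying AKR1B10 cDNA. Culture was DMEM with 10% FBS at 37 C and 5% CO2. Cells were pretreated with inhibitor for 2 h, then incubated with 20 μM [1-14C] labelled substrate for 6 h. Inhibition of farnesal reduction is the mean of duplicate experiments.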
Target sequence in this assay (O60218 whole entry, looked up): as the sequence (O60218 whole entry) above

Test [4] has as its system HT-29. Briefly: Cytotoxicity against human mitomycin C-resistant HT-29 cells assessed as growth inhibition after 96 hrs by trypan blue exclusion assay. Format: functional, cell-based.
Test [5] concerns HT-29. Briefly: Cytotoxicity against human HT-29 cells after 96 hrs by trypan blue exclusion assay. It is filed as functional. The settings on record: HT-29, 96 h, read-out: LD50 (the source's name).
The subject of test [6] is HT-29. Briefly: Inhibition of AKR1B10 mRNA expression in human HT-29 cells at 3 to 30 uM after 24 hrs by RT-PCR analysis. Format: functional, cell-based. An outline of the steps: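 HT29 cells were treated for 24 h with 3, 10 and 30 μM compound. Total RNA was then extracted, and AKR1B10 mRNA was analysed by reverse transcription-PCR.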
The subject of test [7] is HT-29. Nature of the test: Cytotoxicity against human HT-29 cells at 10 uM after 96 hrs by trypan blue exclusion assay. It is filed as functional, cell-based.
Another test has as its target DNA polymerase beta (Homo sapiens, UniProt P06746). Briefly: Inhibition of DNA polymerase beta.
In test [8] the test system is HT-29. Nature of the test: Cytotoxicity against human HT-29 cells at 30 uM after 96 hrs by trypan blue exclusion assay. It is filed as functional, cell-based.
A further test has as its target Phospholipase A2 (Homo sapiens, UniProt P04054). Briefly: Inhibition of phospholipase A2.
Test [9] addresses T1, Aldo-keto reductase family 1 member B10. Nature of the test: Inhibition of N-terminal 6His-tagged human AKR1B10 overexpressed in human HeLa cells assessed as inhibition of […] pretreated for 2 hrs before [1-14C]farnesol challenge measured after 6 hrs. It is filed as cell-based. An outline of the steps:
as §2
Target sequence in this assay (O60218 whole entry, looked up): as the sequence (O60218 whole entry) above

Test [10] concerns the target Aldo-keto reductase family 1 member B10 (Homo sapiens, UniProt O60218, W220Y). Briefly: Competitive inhibition of dehydrogenase activity of N-terminal 6His-tagged human AKR1B10 W220Y mutant expressed in Escherichia coli BL21(DE3) assessed as NADP+-linked geraniol oxidation.
The target of test [11] is Aldo-keto reductase family 1 member B10 (Homo sapiens, UniProt O60218, K125L). Nature of the test: Competitive inhibition of dehydrogenase activity of N-terminal 6His-tagged human AKR1B10 K125L mutant expressed in Escherichia coli BL21(DE3) assessed as NADP+-linked geraniol oxidation.
Chain of Aldo-keto reductase family 1 member B10 (Homo sapiens, UniProt O60218, K125L) (O60218 whole entry K125L): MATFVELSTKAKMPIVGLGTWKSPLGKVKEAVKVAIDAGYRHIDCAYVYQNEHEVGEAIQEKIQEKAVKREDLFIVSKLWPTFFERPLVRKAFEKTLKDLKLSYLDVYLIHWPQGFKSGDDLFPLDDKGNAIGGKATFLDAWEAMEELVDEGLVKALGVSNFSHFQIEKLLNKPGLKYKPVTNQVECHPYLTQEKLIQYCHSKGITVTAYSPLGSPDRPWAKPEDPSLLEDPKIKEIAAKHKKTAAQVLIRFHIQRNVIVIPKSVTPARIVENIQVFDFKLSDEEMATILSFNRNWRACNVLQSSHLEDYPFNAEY
The target of test [12] is Aldo-keto reductase family 1 member B10 (Homo sapiens, UniProt O60218, Q303S). Nature of the test: Competitive inhibition of dehydrogenase activity of N-terminal 6His-tagged human AKR1B10 Q303S mutant expressed in Escherichia coli BL21(DE3) assessed as NADP+-linked geraniol oxidation.
Chain of Aldo-keto reductase family 1 member B10 (Homo sapiens, UniProt O60218, Q303S) (O60218 whole entry Q303S): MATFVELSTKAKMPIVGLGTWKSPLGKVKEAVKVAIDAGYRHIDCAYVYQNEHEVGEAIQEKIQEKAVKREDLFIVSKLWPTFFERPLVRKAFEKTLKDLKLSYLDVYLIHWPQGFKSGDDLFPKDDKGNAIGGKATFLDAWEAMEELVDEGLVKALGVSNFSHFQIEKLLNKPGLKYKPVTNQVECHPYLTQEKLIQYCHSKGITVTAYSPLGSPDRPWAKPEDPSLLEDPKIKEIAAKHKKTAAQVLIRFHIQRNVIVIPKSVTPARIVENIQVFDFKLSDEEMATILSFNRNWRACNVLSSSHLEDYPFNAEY
For test [13], the target named is T1, Aldo-keto reductase family 1 member B10. Nature of the test: Non-competitive inhibition of reductase activity of N-terminal 6His-tagged human AKR1B10 expressed in Escherichia coli BL21(DE3) assessed as pyridine-3-aldehyde reduction.
Target sequence in this assay (O60218 whole entry, looked up): as the sequence (O60218 whole entry) above
Test [14] has as its target Aldo-keto reductase family 1 member B10 (Homo sapiens, UniProt O60218, V301L). Nature of the test: Competitive inhibition of dehydrogenase activity of N-terminal 6His-tagged human AKR1B10 V301L mutant expressed in Escherichia coli BL21(DE3) assessed as NADP+-linked geraniol oxidation.
The target in test [15] is T1, Aldo-keto reductase family 1 member B10. Nature of the test: Competitive inhibition of dehydrogenase activity of N-terminal 6His-tagged human AKR1B10 expressed in Escherichia coli BL21(DE3) assessed as NADP+-linked geraniol oxidation.
Target sequence in this assay (O60218 whole entry): as above

Structures are written as SMILES. Activity calls are given as the source filed them. No cut-off for these calls is given here.

Chain of Phospholipase A2 (P04054 whole entry): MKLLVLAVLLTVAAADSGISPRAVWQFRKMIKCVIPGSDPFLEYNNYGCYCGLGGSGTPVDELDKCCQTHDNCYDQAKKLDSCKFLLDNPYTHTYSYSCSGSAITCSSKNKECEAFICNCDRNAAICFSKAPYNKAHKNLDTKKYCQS
Chain of Aldo-keto reductase family 1 member B10 (Homo sapiens, UniProt O60218, W220Y) (O60218 whole entry W220Y): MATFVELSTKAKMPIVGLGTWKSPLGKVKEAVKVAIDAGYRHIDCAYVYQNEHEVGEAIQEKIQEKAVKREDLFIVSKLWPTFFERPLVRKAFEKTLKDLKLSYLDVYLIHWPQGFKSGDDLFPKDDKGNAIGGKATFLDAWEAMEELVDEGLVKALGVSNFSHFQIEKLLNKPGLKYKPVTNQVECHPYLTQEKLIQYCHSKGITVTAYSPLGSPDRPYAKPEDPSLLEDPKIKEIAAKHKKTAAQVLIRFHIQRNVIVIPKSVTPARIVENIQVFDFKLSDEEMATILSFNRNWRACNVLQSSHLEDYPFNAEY
Chain of Aldo-keto reductase family 1 member B10 (Homo sapiens, UniProt O60218, V301L) (O60218 whole entry V301L): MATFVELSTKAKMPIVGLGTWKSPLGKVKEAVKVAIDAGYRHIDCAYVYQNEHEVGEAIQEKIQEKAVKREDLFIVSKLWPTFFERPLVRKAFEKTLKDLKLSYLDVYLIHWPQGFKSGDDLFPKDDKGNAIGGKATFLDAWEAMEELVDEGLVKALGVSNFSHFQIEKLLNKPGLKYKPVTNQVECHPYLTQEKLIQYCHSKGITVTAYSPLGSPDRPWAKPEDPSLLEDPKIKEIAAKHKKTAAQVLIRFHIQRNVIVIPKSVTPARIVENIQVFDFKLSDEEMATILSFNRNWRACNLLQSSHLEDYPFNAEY

As to `C[C@H]1[C@H](C)CC[C@]2(C(=O)O)CC[C@]3(C)C(=CC[C@@H]4[C@@]5(C)C[C@@H](O)[C@H](O)[C@@](C)(CO)[C@@H]5CC[C@]43C)[C@H]12` [ASIATIC ACID], the Ratio IC50 in the test listed under Homo sapiens was determined as 6. Further, the IC50 in [1] was determined as 5.9 µM; in test [2], 34 µM.

Regarding `C=C(C)[C@@H]1CC[C@]2(C(=O)O)CC[C@]3(C)[C@H](CC[C@@H]4[C@@]5(C)CC[C@H](O)C(C)(C)[C@@H]5CC[C@]43C)[C@@H]12` [BETULINIC ACID], in the test listed under Homo sapiens, the Ratio IC50 is 6. The 50% inhibitory concentration (IC50) in [1] stood at 2 µM; in test [2], 11 µM.

With `CC1(C)[C@@H](O)CC[C@]2(C)[C@H]3C(=O)C=C4[C@@H]5C[C@@](C)(C(=O)O)CC[C@]5(C)CC[C@@]4(C)[C@]3(C)CC[C@@H]12` [ENOXOLONE], in the test filed under Homo sapiens, the Ratio IC50 turned out to be 57. The inhibition entry in test [3] was “Active”. Also, the IC50 came to 4.9 µM in test [1] and 280 µM in test [2].

As for `CC1(C)CC[C@]2(CO)CC[C@]3(C)C(=CC[C@@H]4[C@@]5(C)CC[C@H](O)C(C)(C)[C@@H]5CC[C@]43C)[C@@H]2C1` [ERYTHRODIOL], the Ratio IC50 in the test filed under Homo sapiens came out at 3. Besides, the IC50 in test [1] was 30 µM; in [2] it was 84 µM.

As for `C[C@H](CCC(=O)O)[C@H]1CC[C@H]2[C@@H]3CC[C@@H]4C[C@@H](O)CC[C@]4(C)[C@H]3CC[C@]12C` [ISOLITHOCHOLIC ACID], in test [1], the Ki was determined as 0.015 µM.

For the compound `CC1(C)CC[C@]2(C(=O)O)CC[C@]3(C)C(=CC[C@@H]4[C@@]5(C)C[C@@H](O)[C@H](O)C(C)(C)[C@@H]5CC[C@]43C)[C@@H]2C1` [MASLINIC ACID], the Ratio IC50 in the test filed under Homo sapiens is 114. Moreover, the IC50 amounted to 0.63 µM in [1] and 72 µM in [2].

`CC1(C)CC[C@]2(C(=O)O)CC[C@]3(C)C(=CC[C@@H]4[C@@]5(C)CC[C@H](O)C(C)(C)[C@@H]5CC[C@]43C)[C@@H]2C1` [OLEANOLIC_ACID]: the “growth inhibition (GI)” value in the test with HT-29 [4] is “Dose-dependent effect”. The CC50 with HT-29 [5] stood at 180 µM. Moreover, the inhibition entry in the test with HT-29 [6] is “inactive”. Moreover, the result in the test with HT-29 [7] and in the test on HT-29 [8] was Active. The inhibition entry in test [3] is “Active”. Further, the IC50 turned out to be 124 µM in test [2], 3 µM against DNA polymerase beta and 3 µM on Phospholipase A2.

As for `COc1ccc2c(C(=S)N(C)CC(=O)O)cccc2c1C(F)(F)F` [TOLRESTAT], in test [9], the inhibition entry is “Active”. The Ki in [1] was 0.05 µM. For the same compound, the outcome with HT-29 [8] was Active.

Regarding `C[C@H]1[C@H](C)CC[C@]2(C(=O)O)CC[C@]3(C)C(=CC[C@@H]4[C@@]5(C)CC[C@H](O)C(C)(C)[C@@H]5CC[C@]43C)[C@H]12` [URSOLIC ACID], the Ki in test [10] worked out at 6 µM; in test [11], 2.8 µM; in [12] it was 3.7 µM; in test [14], 2.1 µM; in test [15], 2 µM. Moreover, the Ratio IC50 in the test filed under Homo sapiens amounted to 10. Moreover, the figures for the IC50 in test [1] and in test [2] were 4 µM and 41 µM, respectively. Moreover, in test [13], the inhibition result was “Active”.

In general, IC50 refers to the concentration that gives 50% inhibition. For orientation: Ki means the dissociation constant of the complex between target and ligand, obtained from inhibition or displacement.
